Assay results published in paper PMC4837022 (Nature chemical biology, 2016).

Key:
Type in all cases: cell-based, murine
[1] = test system: CD4+ T-cell blasts (S-phase entry); experiment: S-phase entry by EdU labeling, delayed inhibitor addition; details: GDC-0941 1.5 µM added 12 hours after IL-2 stimulation
[2] = test system: CD4+ T-cell blasts; experiment: IL-2-driven T-cell proliferation; details: Mus musculus, read-out: EC90 for blocking T-cell proliferation
[3] = test system: pSTAT5 in CD4+ T-cell blasts; experiment: pSTAT5 time course after IL-2 stimulation; details: tofacitinib 50 nM
Outline: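 Rested mouse CD4+ T-cell blasts received 15 nM test compound or a reference JAK inhibitor (50 nM), 2 h before or 90 min after rhIL-2 (50 u/mL). pSTAT5 and pS6 (Ser240/244) were read by phosphoflow at the indicated times from 15 min onward: 2% PFA fixation, 90% methanol permeabilisation, barcoding. MFI was normalised to the 15-min DMSO maximum and given as mean ± SEM of 4–10 independent experiments.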

Row | Compound | S-phase entry [1] | EC90 [2] [nM] | reduction of pSTAT5 levels during the second wave [3] [%]
1 | CS(=O)(=O)N1CCN(Cc2cc3nc(-c4cccc5[nH]ncc45)nc(N4CCOCC4)c3s2)CC1 [GDC0941] | prevented the majority of cells from entering S-phase | – | –
2 | C[C@@H]1CCN(C(=O)CC#N)C[C@@H]1N(C)c1ncnc2[nH]ccc12 [tofacitinib] | – | 50 | > 50
